# Source: PubChem (Broad Institute)
# Xi reactivation: activators of inactive X chromosome reactivation, primary screen, imaging, XiGFP fibroblasts, GFP high-content imaging, set 2; XiGFP mouse fibroblasts, % GFP-positive cells imaging, 3 d; cells co-treated with 5-aza-dC sensitizer; scaled so ellipticine positive control = 100%; activation, % at 7.58 µM; 360,000 tested, 0.055% active;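 active means mean normalized replicate activation at least 10% and every replicate at or above 10%; inconclusive means only one of the two criteria met; inactive means mean below 10% and not all replicates reach 10%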;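 further: 0% = median of on-plate neutral control wells and 100% = ellipticine 6 µM median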
#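 Schedule: 3 d treatment, 15 min room-temperature fixation; system: 68-5-11 XiGFP fibroblast line; buffer or medium: DMEM plus 5-aza-dC sensitizer; control set: ellipticine 6 µM positive control; compound: one concentration, pinned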
# F508del corr: F508del CFTR correction, initial screen, CFBE line, single point | activity (quench increase), % at 7.58 µM | 350,000 tested, 0.36% active | AID 720511, 2013 | CFBE cells, YFP halide quenching; stimulated with forskolin plus potentiator P3; % fluorescence drop versus neutral controls;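 active means mean added fluorescence quench of at least 8% versus neutral control, with both replicates also reaching 8%; inconclusive means only one of the mean or replicate conditions met; inactive means mean below 8% and not both replicates reaching 8%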;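 further: cells transiently co-express mutant CFTR-F508del with the halide-sensitive YFP; corrector assay measuring rescue of mutant channel to the surface after 24 h compound exposure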
# E-selectin induc: E-selectin induction in HUVECs, primary screen, imaging, HUVEC, immunofluorescence imaging, single point | P16581 | normalized: neutral wells 0, TNF-alpha wells 100 | activation, % at 7.58 µM | 260,000 tested, 0.37% active | AID 686992, 2013;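 active means mean E-selectin-positive cell signal at least 10% of the positive control, reached in at least 60% of replicates, without over 20% cell loss; inconclusive means no rule given, readout overlaps actives, possibly toxicity-flagged; inactive means the rest, including those meeting only one limit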
# Target sequence (P16581 whole entry, looked up): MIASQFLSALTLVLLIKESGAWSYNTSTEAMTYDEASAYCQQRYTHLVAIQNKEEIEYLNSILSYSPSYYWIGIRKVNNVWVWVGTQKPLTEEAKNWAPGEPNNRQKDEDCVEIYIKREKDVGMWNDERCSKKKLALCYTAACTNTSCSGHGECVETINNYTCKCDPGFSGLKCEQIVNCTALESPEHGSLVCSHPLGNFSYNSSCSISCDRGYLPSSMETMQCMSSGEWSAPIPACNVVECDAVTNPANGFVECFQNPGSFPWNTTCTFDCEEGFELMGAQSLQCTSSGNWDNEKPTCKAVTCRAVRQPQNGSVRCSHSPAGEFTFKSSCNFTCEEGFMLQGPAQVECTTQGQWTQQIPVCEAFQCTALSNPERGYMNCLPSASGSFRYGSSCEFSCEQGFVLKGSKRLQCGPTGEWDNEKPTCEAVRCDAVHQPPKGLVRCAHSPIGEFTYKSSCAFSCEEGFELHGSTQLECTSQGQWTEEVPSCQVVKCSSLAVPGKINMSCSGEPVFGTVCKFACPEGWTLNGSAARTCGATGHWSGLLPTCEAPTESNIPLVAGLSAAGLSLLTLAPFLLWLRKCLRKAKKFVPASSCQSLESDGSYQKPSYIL
#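 material = human umbilical vein endothelial cells (HUVEC), E-selectin induction | quantity = 3,000 cells/well | medium = EGM-2 growth medium on 0.1% gelatin-coated wells | technique = immunofluorescence imaging | read-out basis = % PE-positive cells | control set = TNF-alpha positive control, DMSO neutral control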
# Starred values were filed as active, the others as inactive; ? = inconclusive; / = no result given; ! = a repeat was not active. The list is not random: actives were taken first. Their share in the collection is about 0.61%.
SMILES,Xi reactivation,F508del corr,E-selectin induc
CN(C)c1ccc2c(c1)[C@@H]1C[C@@H](CC(=O)NCc3ccc(Oc4ccccc4)cc3)O[C@H](CO)[C@@H]1O2,0,17*,/
CN(C)c1ccc2c(c1)[C@@H]1C[C@H](CC(=O)NCc3ccc(Oc4ccccc4)cc3)O[C@@H](CO)[C@@H]1O2,0,6,/
COCC(=O)N1CC[C@@H]2[C@@H](CO)Nc3ccc(C#Cc4ccccc4)cc3[C@@H]21,0,-1,0
Cc1cc([N+](=O)[O-])nn1CC(=O)NCCCN1CCOCC1,0,-1,27*
O=C(C1CCCC1)N1CC[C@H]2[C@H](CO)Nc3ccc(C#Cc4ccc(F)cc4)cc3[C@H]21,/,0,/
Cc1ccccc1-c1nc(CS(=O)(=O)CC(=O)NCc2ccccc2)c(C)o1,0,8.8*,0
O=C1[C@@H]2[C@@H](CC(COc3ccccc3)=C3[C@@H](c4ccccc4)OB(O)C[C@@H]32)C(=O)N1Cc1ccccc1,/,2,/
O=C(C[C@@H]1CC[C@@H]2[C@H](COC[C@@H](O)CN2S(=O)(=O)c2ccc(F)cc2)O1)NCc1ccc(Cl)c(Cl)c1,0,-1,0
O=C(CSc1nc2ncc(Br)cc2[nH]1)Nc1ccccc1-c1ccccc1,0,0,/
COc1cccc(NC(=O)N2CC(=O)N3[C@@H](CO)[C@H](c4ccc(C5=CCCCC5)cc4)[C@@H]3C2)c1,0,4,0
C[C@@H]1CCCCO[C@@H](CN(C)C(=O)Nc2ccccc2)[C@H](C)CN([C@@H](C)CO)C(=O)c2cc(NC(=O)CCCN(C)C)ccc2O1,0,0,0
Cc1ccc(NC(=O)Nc2ccc(F)c(Cl)c2)cc1,1,2,0
CO[C@H]1CN(C)C(=O)c2ccc(NC(=O)c3ccccc3F)cc2OC[C@H](C)N(C(=O)c2ccccc2F)C[C@@H]1C,0,-5,0
CC(=O)Nc1cccc(C(=O)Nc2cccc(S(=O)(=O)NCc3ccco3)c2)c1,0,-4,-1
O=C(N[C@H]1CC[C@H](CCNS(=O)(=O)c2ccc(Cl)cc2)O[C@@H]1CO)c1cnccn1,0,0,-1
CN(C)C(=O)C[C@@H]1CC[C@H]2[C@@H](COc3ccc(NC(=O)C4CCOCC4)cc3C(=O)N2C)O1,0,2,0
COc1ccc(NC(=O)N[C@H]2CC[C@H](CCNC(=O)Cc3ccncc3)O[C@H]2CO)cc1,0,1,0
CC(C)C[C@H]1CN([C@@H](Cc2ccc(O)cc2)CN2CCC[C@@H]2CN2C(=O)C(=O)NC[C@@H]2Cc2ccccc2)C(=O)C(=O)N1CC1CCCCCC1,0,2,0
CC(=NNC(=S)N1CCCCC1)c1cccc(C)n1,1,12*,0
CC[N+]1=C(C)C(C)(C)c2cc(C)ccc21,73*,-19,169*
CN(C)C(=O)C[C@H]1CC[C@@H](NC(=O)C2CCOCC2)[C@@H](CO)O1,0,3,0
C[C@H]1CN([C@@H](C)CO)C(=O)Cc2cc(NC(=O)CCC(F)(F)F)ccc2O[C@H]1CN(C)Cc1ccc(C(=O)Nc2ccccc2N)cc1,-1,5,/
CO[C@@H]1CN(C)C(=O)c2ccc(NC(=O)c3nc4ccccc4s3)cc2OC[C@H](C)N(Cc2cncnc2)C[C@@H]1C,0,-2,0
CN(c1ccc(O)cc1)c1nc(-c2cccs2)cs1,0,13*,0
COc1ccc(NC(=O)c2ccc(OCC3CCCO3)cc2)cc1OC (centres undefined),0,8.8*,1
SMILES,Xi reactivation,F508del corr,E-selectin induc
O=c1[nH]c(=O)n([C@H]2C[C@H](O)[C@@H](CO)O2)cc1C(F)(F)F,25*,-1,1
Cc1ccc(-c2ccc3c(c2)O[C@H](CN(C)C(=O)Nc2ccc(F)cc2)[C@@H](C)CN([C@@H](C)CO)S3(=O)=O)cc1,-1,12*,0
C#CCOCCOCCOCCNc1nc(N2CCN(C(=O)[C@H]([C@@H](C)CC)n3cc(CCCCN)nn3)CC2)nc(N2CCN(C(=O)[C@H](CCCCN)n3cc(CCCC)nn3)CC2)n1,0,0,1
COc1ccc(NC(=O)N(C)C[C@@H]2Oc3ncc(C#CC(C)C)cc3C(=O)N([C@H](C)CO)C[C@@H]2C)cc1,0,-3,0
COC(=O)C[C@@H]1CC[C@@H]2[C@@H](COc3ccc(NC(=O)c4cccs4)cc3C(=O)N2C)O1,0,2,0
CCC(=O)N[C@H]1CC[C@@H](CC(=O)NCC2CCCCC2)O[C@H]1CO,0,-2,0
CCOc1ccc(S(=O)(=O)NCc2ccccn2)cc1NC(=O)c1ccccc1,1,6,/
COc1ccc(C(=O)N2CC(c3ccccc3)CC2=O)cc1 (centres undefined),0,-1,83*
Cc1ccc(S(=O)(=O)N(C)C[C@@H]2Oc3ccc(NC(=O)Cc4ccccc4)cc3C(=O)N([C@@H](C)CO)C[C@H]2C)cc1,-1,-1,3
COc1ccc(C(=O)N2CC(=O)Nc3ccc(C)cc3C2c2ccccc2)cc1 (centres undefined),0,-4,0
CCOc1cc(/C=N/NC(=O)N/N=C/c2ccc(O)c(OCC)c2)ccc1O,0,11*,1
COc1ccc(S(=O)(=O)Nc2ccc3c(c2)C(=O)N([C@H](C)CO)C[C@@H](C)[C@H](CN(C)Cc2ccc(Cl)c(Cl)c2)O3)cc1,0,6,40*
Cc1noc(C)c1NC(=O)N(C)C[C@@H]1Oc2c(NS(=O)(=O)c3cccs3)cccc2C(=O)N([C@H](C)CO)C[C@@H]1C,-1,-1,0
Cc1ccc(S(=O)(=O)N2CCOCC2)cc1NC(=O)CSc1nnc(COc2ccccc2F)n1N,0,28*,0
C[C@H]1CN([C@@H](C)CO)C(=O)c2cccc(NC(=O)c3ccncc3)c2O[C@@H]1CN(C)S(=O)(=O)c1ccccc1,-1,-5,3
C[C@H](CO)N1C[C@H](C)[C@@H](CN(C)Cc2ccccc2)Oc2c(NC(=O)C3CC3)cccc2C1=O,0,0,102*!
C[C@@H]1CN([C@H](C)CO)C(=O)c2cc(NS(=O)(=O)c3cn(C)cn3)ccc2O[C@@H](C)CCCCO[C@H]1CN(C)C(=O)Nc1ccc2c(c1)OCO2,-1,-1,0
O=C(CN1CCN(S(=O)(=O)c2ccccc2)CC1)Nc1ccccc1Cl,0,8.5*,/
CCCCn1nc(NC(=O)CCC)c2cc3cc(OC)ccc3nc21,0,-3,/
COc1ccc(C2CC(c3cccc(Br)c3)=NN2c2ccc(S(N)(=O)=O)cc2)cc1 (centres undefined),0,10*,0
COc1ccc(S(=O)(=O)Nc2ccc3c(c2)C(=O)N([C@@H](C)CO)C[C@@H](C)[C@H](CN(C)Cc2ccc(Cl)c(Cl)c2)O3)cc1,0,3,-14
CCOc1ccc(S(=O)(=O)Nc2cc(SCC(=O)O)c(O)c3ccccc23)cc1,0,-4,/
O=C(C1CC1)N1CC[C@@H]2[C@H](CO)Nc3ccc(C#Cc4ccc(F)cc4)cc3[C@@H]21,1,1,34*
COc1cccc(S(=O)(=O)N2CCCCN3[C@@H](CO)[C@@H](c4ccc(C#CC(C)C)cc4)[C@@H]3C2)c1,0,3,-1
NS(=O)(=O)c1ccc(NC(=O)c2cccc3cc4ccccc4nc23)cc1,1,19*,/
COc1ccc(S(=O)(=O)N2CC[C@H]3[C@H](CO)Nc4ccc(-c5cccc(C#N)c5)cc4[C@H]32)cc1,0,2,0
Cc1ccc(C)c(NS(=O)(=O)c2ccc(NC(=O)CSc3ccc(Cl)cc3)cc2)c1,0,/,/
